Assay results taken from ChEMBL document CHEMBL1123904, “Synthesis, structure, and biological activity of certain 2-deoxy-beta-D-ribo-hexopyranosyl nucleosides and nucleotides” (J Med Chem, 1987).

Legend:
Measles morbillivirus = assay: In vitro antiviral activity Virus rating (VR) determined by comparing CPE development in drug-treated cells (T) and virus control cells (C) against, measles; type: functional
Procedure, shortened: (§1)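 Vero (African green monkey kidney) cells in 10% FBS DMEM, seeded 4 × 10^4 cells/well, confluent over 24 h at 37 °C, 5% CO2. Virus (amount giving full monolayer destruction in 72 h; HSV-2 strain 333, measles Edmonston, para 3 C243) adsorbed 30 min. Compound added after adsorption at seven 0.5-log steps, final 5 × 10^-6 to 5 × 10^-3 M. Duplicate infected wells, single uninfected wells for toxicity.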

Human alphaherpesvirus 2 = assay: In vitro antiviral activity Virus rating (VR) determined by comparing CPE development in drug-treated cells (T) and virus control cells (C) against, Herpes simplex virus-2; type: functional; procedure, shortened: as §1
Vaccinia virus = assay: In vitro antiviral activity Virus rating (VR) determined by comparing CPE development in drug-treated cells (T) and virus control cells (C) against, Vaccinia virus; type: functional, Orthopoxvirus vaccinia
Human respirovirus 3 = assay: In vitro antiviral activity Virus rating (VR) determined by comparing CPE development in drug-treated cells (T) and virus control cells (C) against, parainfluenza type 3 (para 3); type: functional; procedure, shortened: as §1
[1] = Ability of inhibit mammalian uridine phosphorylase
Adenosine deaminase = biological target: T1, Adenosine deaminase (Bos taurus, UniProt P56658); assay: Ability to inhibit adenosine deaminase
T1 sequence (P56658 whole entry): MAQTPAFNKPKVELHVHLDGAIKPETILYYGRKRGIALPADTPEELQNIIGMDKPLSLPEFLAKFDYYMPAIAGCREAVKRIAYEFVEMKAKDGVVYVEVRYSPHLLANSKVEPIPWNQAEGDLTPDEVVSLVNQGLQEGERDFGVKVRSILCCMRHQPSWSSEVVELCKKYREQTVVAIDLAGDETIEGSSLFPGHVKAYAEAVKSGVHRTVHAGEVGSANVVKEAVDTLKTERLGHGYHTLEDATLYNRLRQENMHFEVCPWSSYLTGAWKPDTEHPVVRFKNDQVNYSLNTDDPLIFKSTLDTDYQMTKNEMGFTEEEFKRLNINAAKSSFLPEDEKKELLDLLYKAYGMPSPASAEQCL
Procedure, shortened: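 Calf intestine adenosine deaminase; substrate and inhibitor kinetic parameters measured spectrophotometrically.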

Compound	VR (Measles morbillivirus)	VR (Human alphaherpesvirus 2)	VR (Vaccinia virus)	VR (Human respirovirus 3)	Ki [1] [µM]	Ki (Adenosine deaminase) [µM]
Nc1ncnc2c1ncn2C1CC(O)C(O)C(COP(=O)(O)O)O1 (stereo not given)	0.24	0.44	0	0.16	–	–
Nc1ccn(C2CC(O)C(O)C(CO)O2)c(=O)n1 (stereo not given)	0.5	0	0	0.15	–	–
Cc1cn(C2CC(O)C(O)C(CO)O2)c(=O)[nH]c1=O (stereo not given)	–	–	–	–	12	–
Nc1ncnc2c1ncn2C1CC(O)C(O)C(CO)O1 (stereo not given)	0.9	0	0	0.35	–	–
O=c1ccn(C2CC(O)C(O)C(COP(=O)(O)O)O2)c(=O)[nH]1 (stereo not given)	0.44	0.74	0.28	0.64	–	–
Nc1ncnc2ncn(C3CC(O)C(O)C(CO)O3)c12 (stereo not given)	0	0.08	0.22	0	–	–
Nc1nc(O)c2ncn(C3CC(O)C(O)C(CO)O3)c2n1 (stereo not given)	0.3	1.06	0.19	0	–	–
O=c1ccn(C2CC(O)C(O)C(CO)O2)c(=O)[nH]1 (stereo not given)	0	0.06	0.25	0	–	–
OCC1OC(n2cnc3c(O)ncnc32)CC(O)C1O (stereo not given)	0	0.07	0.1	0.06	–	–
Nc1nc(N)c2ncn(C3CC(O)C(O)C(CO)O3)c2n1 (stereo not given)	0.54	0.62	0.22	0.25	–	–
Nc1ccn(C2CC(O)C(O)C(COP(=O)(O)O)O2)c(=O)n1 (stereo not given)	0.06	–	0.25	0.28	–	–
Nc1nc(Cl)nc2c1ncn2C1CC(O)C(O)C(CO)O1 (stereo not given)	0.05	0.34	0.04	0	–	–
OC[C@H]1O[C@@H](n2cnc3c(O)ncnc32)C[C@@H]1O [DEOXYINOSINE]	–	–	–	–	–	150
OC[C@H]1O[C@@H](n2cnc3c(O)ncnc32)[C@H](O)[C@@H]1O [INOSINE]	–	–	–	–	–	500
Nc1ncnc2c1ncn2[C@@H]1C=C(CO)[C@@H](O)[C@H]1O [NEOPLANOCIN A]	0.75	1.39	1.38	1.6	–	–
